The list is not random: actives were taken first. Their share in the collection is about 2.4%.
MIN6 prolif = induces beta-cell replication in MIN6 cells; proliferation, % at 10 µM; AID 2380; hit rate 0.29% among 330,000; MIN6 cells proliferation, ATPlite luminescence, 48 h; cells starved in 0.2% serum; 100% = growth in 10% serum;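 active = compounds whose signal lies at least 3.5 SD above the mean of all wells on their plate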;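 also: 0% = DMSO-treated cells in low-serum medium and 100% = 10% serum control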
HTR2A ag = activates the mouse 5-HT2A serotonin receptor. CHO-K1 mHTR2A beta-arrestin complementation, luminescence; percent of 30 µM serotonin response. activation, % at 7.6 µM. hit rate 0.66% among 360,000. AID 624169;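 active = activation above a run cutoff, the mean activation of all tested compounds plus 3 SD, cut at about 14% in these data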;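 also: 0% = plate median of compound wells and 100% = 30 µM serotonin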
Target sequence (P35363 whole entry, looked up): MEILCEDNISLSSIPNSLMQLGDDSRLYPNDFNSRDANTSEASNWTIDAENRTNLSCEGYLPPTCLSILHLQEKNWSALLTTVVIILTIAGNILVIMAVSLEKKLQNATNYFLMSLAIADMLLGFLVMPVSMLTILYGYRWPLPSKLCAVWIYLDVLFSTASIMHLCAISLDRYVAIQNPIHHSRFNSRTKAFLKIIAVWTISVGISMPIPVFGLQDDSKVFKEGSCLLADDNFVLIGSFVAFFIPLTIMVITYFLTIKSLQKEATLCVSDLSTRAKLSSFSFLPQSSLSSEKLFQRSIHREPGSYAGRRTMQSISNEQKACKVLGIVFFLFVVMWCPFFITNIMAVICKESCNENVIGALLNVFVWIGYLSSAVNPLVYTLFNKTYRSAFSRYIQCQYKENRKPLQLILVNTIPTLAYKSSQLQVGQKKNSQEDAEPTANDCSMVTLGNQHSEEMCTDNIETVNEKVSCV
Calb FLC = affects C. albicans growth with fluconazole; growth inhibition, % (test concentration not listed); hit rate 0.57% among 300,000; C. albicans CaCi-2 + fluconazole, Alamar Blue growth, 48 h;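 active = growth inhibition above about 58% in most replicates, limit read from the data, passing the limit was not always enough; inconclusive = exactly half the replicates above a set limit; inactive = most replicates below a set limit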;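 also: all wells also contain fluconazole at 8 µg/ml as a sub-toxic cotreatment; 0% = median of DMSO wells and 100% = median of geldanamycin control wells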
SR-BI DiI inh = inhibitors of mouse SR-BI mediated HDL lipid uptake; Q61009; ldlA[mSR-BI] CHO cells, DiI-HDL uptake fluorescence, 3 h; inhibition, % at 12.5 µM; hit rate 0.96% among 320,000;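 active = mean replicate inhibition of at least 70% and a set share of replicates each scoring 70 or more; inconclusive = meets just one of the two criteria; inactive = fails both criteria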;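 also: 0% = median of neutral control wells and 100% = median of positive control wells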
SR-BI uptake up = enhances SR-BI lipid uptake from DiI-HDL; CHO ldlA[mSR-BI] cells, DiI-HDL uptake fluorescence, 3 h; 100 = double the neutral-control signal; activation, % at 12.5 µM; hit rate 0.096% among 320,000; AID 504775;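 active = mean replicate activation of at least 60% and every replicate at or above 60%; inconclusive = mean or all-replicate condition met, but not both; inactive = mean below 60% and not all replicates reaching 60%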;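 also: 0% = median plate neutral-control signal and 100% = twice that signal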
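Material: SR-BI-overexpressing, LDLR-lacking CHO cells; schedule: compound exposure 3 h, 37 °C; reagent: DiI-labelled HDL at 10 µg/mL final; technique: bottom-read fluorescence, 550/595 nm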
Ins promoter up = MIN6 insulin promoter up-regulation; MIN6 insulin promoter-GFP reporter, high-content imaging; active compounds read high; z-score at 5 µM; hit rate 0.3% among 190,000; AID 1625;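 active = z-score above 3 at 5 µM with at least 500 cells counted in the well; inconclusive = wells under 500 cells, flagged as cytotoxic or low count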
DiI quencher = DiI fluorescence quenching in cell-free counter-screen. shares compounds with SR-BI DiI inh. cell-free DiI-HDL fluorescence quenching, 30 min. AC50, µM (doses to about 35 µM), for inactives: at the top dose activity change, negative = quenching. hit rate 20% among 470;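 active = quenching, a falling signal, with AC50 below a set limit tied to the top valid dose, actives reach about 32 µM in these data; inconclusive = no clear call, values can overlap the other calls; inactive = rising signal, and the rest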
Active calls of the source: *; ? = inconclusive; . = no result shown.

SMILES	MIN6 prolif	HTR2A ag	Calb FLC	SR-BI DiI inh	SR-BI uptake up	Ins promoter up	DiI quencher
COc1ccc(NC(=O)CN2C(=O)NC(C)(C3CC3)C2=O)cc1S(=O)(=O)N1CCCCC1 (stereo not given)	-3.3	7.9	.	-1.0	1.0	.	.
CC(C)[C@H](NC(=O)CCCn1nnc2ccccc2c1=O)C(=O)O	3.1	-3.0	-0.5	-17.6	17.6	0.16	.
CCN(CC(=O)Nc1ccc(NC(C)=O)cc1)C(=O)CSc1ncnc2sc(C)c(C)c12	-1.9	9.2	3.1	24.4	-24.4	.	.
Cc1ccc(-c2cc(C(F)F)n3ncc(C(=O)N4CCN(c5cccc(C)c5C)CC4)c3n2)cc1	-5.0	-1.8	-4.1	45.5	-45.5	-1.3	0.5%
CCOC(=O)N1CCN(C(=O)C2CCN(C(=O)Nc3ccccc3)CC2)CC1	1.5	2.9	.	73.6*	-73.6	.	-1.3%
Cc1cc(C)nc(Nc2n[nH]c(-c3ccc(C(C)(C)C)cc3)n2)n1	-0.9	1.1	24.2	108.1*	-108.1	.	10.7µM*
O=C(OC1C2C=CC1C1C(=O)NC21)c1ccccc1 (stereo not given)	.	-2.2	.	.	.	.	.
Cc1c(Cl)cccc1NC(=O)c1ccccc1-c1ccccc1C(=O)O	-2.8	1.5	1.5	-11.7	11.7	.	.
CN(C(=O)c1cc(-n2cnnc2)ccc1Cl)c1ccccc1	-3.8	4.3	2.6	-11.0	11.0	-0.09	-3.3%
COc1cccc(-c2csc(N3CCN(C(=S)Nc4cccc(Cl)c4)CC3)n2)c1	-3.1	-2.5	-3.4	78.8*	-78.8	-0.68	-5.8%
CC(C)CN(CC(C)C)C(=O)COn1nnc2ccc(S(=O)(=O)N3CCOCC3)cc21	-4.8	7.0	.	70.4*	-70.4	.	-5.2%
CCC/C=C/c1ccc(CN2C(CC(C)C)C(=O)N(Cc3cn(Cc4ccco4)nn3)CCS2(=O)=O)cc1 (stereo not given)	.	0.2	.	.	.	.	.
COc1ccccc1C(=O)Nc1ccc2c(c1)CN(C(=O)CSC)CC2	-2.5	3.4	4.6	36.7	-36.7	.	.
C=CCNC(=O)c1nc2ccccc2s1	-3.9	-1.2	-21.0	13.0	-13.0	.	.
O=C(NC1CCCCC1)C(c1cccnc1)N(CCc1ccccc1)C(=O)Cc1cccs1 (stereo not given)	1.0	5.8	-0.2	-11.8	11.8	-0.28	.
COCCNC(=S)N(C)[C@H]1C[C@H]2c3cc(-c4ccccc4)ccc3CCN2C(=O)[C@H]1[C@H](C)O	.	0.0	.	.	.	.	.
CN1CCC2CC1c1cc(-c3ccc(C(F)(F)F)cc3)ccc12 (stereo not given)	.	-8.3	.	-12.2	12.2	.	-4.7%
O=C1C2CCCN2C(=O)N1CCCN1CCN(c2ccc([N+](=O)[O-])cc2)CC1 (stereo not given)	-0.9	-9.1	-8.3	93.7*	-93.7	.	-2.2%
Cc1ccc2nc(-c3ccccc3)cc(C(=O)N3CCN(c4ccccc4O)CC3)c2c1	-6.8	0.1	.	34.7	-34.7	.	-11.4%
O=C(CS(=O)(=O)Cc1ccccc1)c1ccccc1	.	-1.6	.	.	.	.	.
Cc1ccc(NC(=O)CN2C(=O)S/C(=C\c3ccccn3)C2=O)cc1	3.0	-3.7	2.2	-11.3	11.3	0.32	.
CC1(c2nnnn2-c2ccc3c(c2)OCCO3)CCC(=O)N1C1CCN(Cc2ccccc2)CC1 (stereo not given)	.	0.8	.	.	.	.	.
O=C(OCc1ccccc1)N1CCC2CC1c1cc(-c3ccc(F)cc3)ccc12 (stereo not given)	.	-9.0	.	.	.	.	-3.5%
COC(=O)c1c(C)[nH]c(C(=O)C(C)OC(=O)C2CC(=O)N(c3ccc(C)cc3)C2)c1C (stereo not given)	-7.3	-0.1	.	77.4*	-77.4	.	-2.1%
COc1ccc(NC(=O)c2c3c(nc4ccccc24)CCC3)cc1	-1.7	1.8	-32.3	1.9	-1.9	.	.
SMILES	MIN6 prolif	HTR2A ag	Calb FLC	SR-BI DiI inh	SR-BI uptake up	Ins promoter up	DiI quencher
COc1cc(NC(=O)c2cc(-n3cnnc3)ccc2Cl)cc(OC)c1	-3.2	3.0	2.6	43.6	-43.6	-0.32	-1.8%
O=C(CCCC(=O)N(CC(=O)NC1CCCC1)C1CCCC1)Nc1ccccn1	-1.2	0.7	-1.8	?	-74.4	1.9	1.0%
Cn1c(CCN2CCN(c3ccccn3)CC2)nc2cc(NS(=O)(=O)c3ccc(Cl)cc3)ccc21	-1.8	-6.5	4.5	72.8*	-72.8	.	-1.5%
COc1cccc(CNC(=O)CN2C(=O)CSc3ccc(S(=O)(=O)N4CCCC4)cc32)c1	1.9	-1.9	-3.1	-3.5	3.5	-0.29	.
CN(C(=O)COC(=O)CCc1c[nH]c2ccccc12)c1ccccc1	-1.4	-2.1	0.0	-25.0	25.0	.	-5.1%
Cc1cc(=O)oc2cc(OCC(=O)N3CCN(C(=O)C4COc5ccccc5O4)CC3)c(Cl)cc12 (stereo not given)	-1.7	-1.5	10.8	79.8*	-79.8	.	-4.5%
COc1ccccc1NC(=O)N1CCCC1C(=O)NCc1ccccc1Cl (stereo not given)	0.1	1.6	-23.7	-8.8	8.8	.	.
N#Cc1ccccc1S(=O)(=O)N1CCN(C(=O)C2CC(=O)N(c3ccc4c(c3)OCCO4)C2)CC1 (stereo not given)	-2.7	4.9	.	-0.8	0.8	.	-10.3%
CC(C)(C)C(=O)/C=c1\[nH]c(=O)/c(=C\c2ccc(F)cc2)s1	-3.6	-2.9	-3.3	20.8	-20.8	-0.47	.
Cc1cc(C)n(CC(=O)NC2CCCc3c2cnn3-c2ccc(C)c(C)c2)n1 (stereo not given)	2.6	-2.8	-19.3	?	-72.2	.	-1.9%
O=C1[C@@H]2Cc3c([nH]c4ccccc34)C(c3cccc([N+](=O)[O-])c3)N2C(=O)CN1CCCO (stereo not given in full)	-2.5	-5.5	-1.3	81.8*	-81.8	.	-16.2%
N/C(=N\OC(=O)c1cccs1)C1(c2ccc(Cl)cc2Cl)CC1	-2.9	-3.9	-14.9	-13.9	13.9	-0.14	.
N#Cc1ccc(CC(C(=O)O)N2Cc3ccccc3C2=O)cc1 (stereo not given)	1.1	-3.1	5.8	11.3	-11.3	.	.
COc1cc(CNCc2ccccn2)ccc1OCc1cccc(Cl)c1	-3.2	4.5	-28.5	25.5	-25.5	.	.
O=C(CN(C(=O)Cn1nnc(-c2ccc(F)cc2)n1)C1CCCC1)NC1CCCC1	0.4	-3.6	-25.3	93.9*	-93.9	0.47	-1.6%
Cc1ccccc1NC(=O)N(CCc1nc2ccccc2[nH]1)Cc1ccccc1	-0.1	11.9	-1.3	96.3*	-96.2	-0.81	5.6%
Cc1cc(C(=O)CSc2nc(N)cc(N)n2)c(C)n1C1CC1	-1.0	0.6	-12.4	47.9	-47.9	.	.

Screening results (PubChem BioAssay)
